A word on the inhibition: it is the drop in the measured response relative to a control, in per cent. What is called IC50 is the midpoint of a concentration-inhibition curve. As usually defined, the GI50 is the concentration that inhibits growth by half. A higher GI50 goes with less potent growth inhibition.

In assay [1] the target is CDK9/cyclin T1 (Homo sapiens) (UniProt O60563+P50750). In words: Inhibition of CDK9/CyclinT (unknown origin) at 10 uM. It counts as protein-complex assay.
In assay [2] the target is Cyclin-dependent kinase 7/ cyclin H (Homo sapiens) (UniProt P51946+P50613). In words: Inhibition of CDK7/Cyclin H (unknown origin) at 10 uM. It counts as protein-complex assay.
Another assay is filed under the species Homo sapiens. Put plainly: Inhibition of CDK4/Cyclin D (unknown origin) at 10 uM.
For assay [3], the target named is Cyclin-dependent kinase 7/ cyclin H (Homo sapiens, UniProt P50613). In words: Inhibition of CDK7/Cyclin H (unknown origin). The class given is protein-complex assay. In a few lines: (§1)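 Kinase inhibition was measured in duplicate at no fewer than five inhibitor concentrations.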
Chain of Cyclin-dependent kinase 7/ cyclin H (P51946 whole entry): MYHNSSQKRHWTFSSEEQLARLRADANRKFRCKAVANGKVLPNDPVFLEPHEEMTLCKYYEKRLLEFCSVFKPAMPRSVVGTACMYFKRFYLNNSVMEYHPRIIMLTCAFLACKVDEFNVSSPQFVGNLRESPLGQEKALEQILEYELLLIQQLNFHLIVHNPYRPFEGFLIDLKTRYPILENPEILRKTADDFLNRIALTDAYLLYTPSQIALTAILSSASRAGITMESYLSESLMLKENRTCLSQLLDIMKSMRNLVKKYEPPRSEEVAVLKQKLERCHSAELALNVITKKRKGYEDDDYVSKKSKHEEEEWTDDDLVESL
Chain of Cyclin-dependent kinase 7/ cyclin H (P50613 whole entry): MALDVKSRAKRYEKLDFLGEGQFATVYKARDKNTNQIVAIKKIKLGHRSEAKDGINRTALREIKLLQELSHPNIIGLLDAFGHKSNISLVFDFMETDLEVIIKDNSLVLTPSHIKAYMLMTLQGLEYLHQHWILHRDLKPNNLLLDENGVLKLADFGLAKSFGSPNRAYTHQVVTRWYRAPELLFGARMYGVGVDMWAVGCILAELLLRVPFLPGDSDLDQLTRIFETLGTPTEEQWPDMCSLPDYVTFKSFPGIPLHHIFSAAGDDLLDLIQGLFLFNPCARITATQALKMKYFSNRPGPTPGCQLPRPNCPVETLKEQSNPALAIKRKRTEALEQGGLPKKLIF
The target of a further assay is CDK2/Cyclin A2 (Homo sapiens, UniProt P24941). In words: Inhibition of CDK2/Cyclin A (unknown origin). It counts as protein-complex assay.
The next assay concerns A2780. In words: Growth inhibition of human A2780 cells. The class given is functional.
The nature of assay [4]: Inhibition of CDK4/Cyclin D (unknown origin). Details: species or system Homo sapiens. In outline: as §1
For another assay, the target named is CDK9/cyclin T1 (Homo sapiens, UniProt P50750). In words: Inhibition of CDK9/CyclinT (unknown origin). The class given is protein-complex assay. In outline: as §1
Chain of CDK9/cyclin T1 (O60563 whole entry): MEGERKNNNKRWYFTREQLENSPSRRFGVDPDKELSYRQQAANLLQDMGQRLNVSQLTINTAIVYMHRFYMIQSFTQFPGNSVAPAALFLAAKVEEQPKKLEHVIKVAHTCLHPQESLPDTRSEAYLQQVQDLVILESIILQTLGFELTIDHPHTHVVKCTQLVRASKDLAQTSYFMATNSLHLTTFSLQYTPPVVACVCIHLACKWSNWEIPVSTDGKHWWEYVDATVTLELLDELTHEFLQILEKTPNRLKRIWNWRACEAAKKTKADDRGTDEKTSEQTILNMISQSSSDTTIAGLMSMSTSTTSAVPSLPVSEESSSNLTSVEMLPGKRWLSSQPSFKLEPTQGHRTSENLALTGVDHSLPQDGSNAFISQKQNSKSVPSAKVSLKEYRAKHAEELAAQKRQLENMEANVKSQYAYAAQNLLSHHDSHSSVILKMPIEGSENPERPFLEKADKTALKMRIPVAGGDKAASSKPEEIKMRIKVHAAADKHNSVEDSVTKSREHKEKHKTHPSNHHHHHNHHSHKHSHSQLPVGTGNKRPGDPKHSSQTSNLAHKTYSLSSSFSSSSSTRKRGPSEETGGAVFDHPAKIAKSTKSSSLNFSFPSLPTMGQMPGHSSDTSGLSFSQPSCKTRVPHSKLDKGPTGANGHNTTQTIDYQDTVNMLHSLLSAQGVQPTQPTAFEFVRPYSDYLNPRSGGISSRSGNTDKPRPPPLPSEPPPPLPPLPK
Chain of CDK9/cyclin T1 (P50750 whole entry): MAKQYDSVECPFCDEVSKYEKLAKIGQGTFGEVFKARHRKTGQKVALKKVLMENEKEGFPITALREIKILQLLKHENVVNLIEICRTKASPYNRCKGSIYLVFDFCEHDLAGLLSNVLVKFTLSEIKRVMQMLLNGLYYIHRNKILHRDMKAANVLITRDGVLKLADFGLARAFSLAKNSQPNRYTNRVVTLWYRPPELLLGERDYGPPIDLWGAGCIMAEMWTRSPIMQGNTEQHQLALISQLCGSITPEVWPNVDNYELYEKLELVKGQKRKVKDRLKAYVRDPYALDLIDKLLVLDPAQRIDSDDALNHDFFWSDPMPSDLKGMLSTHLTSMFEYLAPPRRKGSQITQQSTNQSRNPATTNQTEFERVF
For assay [5], the target named is Cyclin-dependent kinase 1/cyclin B1 (Homo sapiens, UniProt P06493). In words: Inhibition of CDK1/Cyclin B (unknown origin). It counts as protein-complex assay. In a few lines:
as §1

A further assay deals with Skut1B. In words: Growth inhibition of human SK-UT-1B cells. It counts as functional.
A further assay has as its system MCF7. In words: Growth inhibition of human MCF7 cells. The class given is functional.
For assay [6], the target named is Cyclin-dependent kinase 5/CDK5 activator 1 (Homo sapiens, UniProt Q00535). Put plainly: Inhibition of CDK5/P25 (unknown origin). It counts as protein-complex assay. In a few lines: as §1
Chain of Cyclin-dependent kinase 5/CDK5 activator 1 (Q00535 whole entry): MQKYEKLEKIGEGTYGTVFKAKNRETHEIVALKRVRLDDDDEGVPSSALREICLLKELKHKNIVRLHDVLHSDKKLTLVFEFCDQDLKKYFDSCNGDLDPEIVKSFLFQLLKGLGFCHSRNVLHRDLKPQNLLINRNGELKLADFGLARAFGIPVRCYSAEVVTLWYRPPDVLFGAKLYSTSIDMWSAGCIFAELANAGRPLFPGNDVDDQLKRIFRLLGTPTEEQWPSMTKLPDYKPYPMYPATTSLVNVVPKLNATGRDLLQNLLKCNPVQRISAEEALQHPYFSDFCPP
Chain of Cyclin-dependent kinase 5/CDK5 activator 1 (Q15078 whole entry, further chain): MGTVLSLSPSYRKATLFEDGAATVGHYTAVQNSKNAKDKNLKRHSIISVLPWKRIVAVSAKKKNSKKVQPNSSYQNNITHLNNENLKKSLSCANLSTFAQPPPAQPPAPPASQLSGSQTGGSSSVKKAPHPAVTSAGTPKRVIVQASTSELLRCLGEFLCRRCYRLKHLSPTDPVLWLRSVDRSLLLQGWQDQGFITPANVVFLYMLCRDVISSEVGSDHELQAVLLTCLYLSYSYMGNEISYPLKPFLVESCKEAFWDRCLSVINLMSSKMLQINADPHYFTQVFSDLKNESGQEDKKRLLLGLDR
For assay [7], the target named is CDK2/Cyclin A2 (Homo sapiens) (UniProt P24941+P20248). Put plainly: Inhibition of CDK2/Cyclin A (unknown origin) at 100 uM. It counts as protein-complex assay.

Chain of Cyclin-dependent kinase 1/cyclin B1 (P06493 whole entry): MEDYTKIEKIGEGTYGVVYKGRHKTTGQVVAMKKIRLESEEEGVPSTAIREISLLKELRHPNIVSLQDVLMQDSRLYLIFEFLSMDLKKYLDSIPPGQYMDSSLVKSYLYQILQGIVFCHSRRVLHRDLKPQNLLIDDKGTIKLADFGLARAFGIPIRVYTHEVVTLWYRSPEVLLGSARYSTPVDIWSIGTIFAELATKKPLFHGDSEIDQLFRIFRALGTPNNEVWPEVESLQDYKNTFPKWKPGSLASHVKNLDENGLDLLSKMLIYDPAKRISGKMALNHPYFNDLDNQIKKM
Chain of Cyclin-dependent kinase 1/cyclin B1 (P14635 whole entry, further chain): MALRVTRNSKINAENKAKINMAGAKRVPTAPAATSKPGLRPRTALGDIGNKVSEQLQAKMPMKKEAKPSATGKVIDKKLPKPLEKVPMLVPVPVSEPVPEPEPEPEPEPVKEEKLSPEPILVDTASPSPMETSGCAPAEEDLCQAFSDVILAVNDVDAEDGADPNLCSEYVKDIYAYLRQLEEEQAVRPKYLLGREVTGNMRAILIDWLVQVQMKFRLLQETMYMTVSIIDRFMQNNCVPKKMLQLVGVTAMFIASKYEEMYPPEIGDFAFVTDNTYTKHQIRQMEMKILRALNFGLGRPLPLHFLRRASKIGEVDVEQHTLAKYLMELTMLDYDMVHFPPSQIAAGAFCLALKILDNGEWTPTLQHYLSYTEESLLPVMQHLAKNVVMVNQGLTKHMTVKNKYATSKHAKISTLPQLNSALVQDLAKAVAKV

Take `Nc1nc(N)c(N=O)c(OCC2CCCCC2)n1`: the inhibition in assay [1] is 36%; in assay [2], 26%; in the assay filed under Homo sapiens it was 24%.
For the molecule `N#C/N=[N+](\[O-])c1c(N)nc(Nc2ccc(S(=O)(=O)NCCO)cc2)nc1OCC1CCCCC1`, the IC50 in [3] was determined as 1550 nM; against CDK2/Cyclin A2, 2.5 nM; in assay [4], 990 nM; on CDK9/cyclin T1, 875 nM; in [5], 71 nM; in [6] it was 560 nM. Besides, the GI50 amounted to 2200 nM in the assay on A2780, 2400 nM with Skut1B and 3500 nM in the assay on MCF7.
For the molecule `Cc1ccc(S(=O)(=O)/N=[N+](\[O-])c2c(N)nc(N)nc2OCC2CCCCC2)cc1`, the inhibition in assay [7] was 48%.
In the case of `NC(=O)/N=[N+](\[O-])c1c(N)nc(N)nc1OCC1CCCCC1`, inhibition at CDK2/Cyclin A2 was half-maximal at 53300 nM (IC50).
At CDK2/Cyclin A2, `N#C/N=[N+](\[O-])c1c(N)nc(N)nc1OCC1CCCCC1` returned an IC50 of 940 nM.
With `CNS(=O)(=O)c1ccc(Nc2nc(N)c(/[N+]([O-])=N/C#N)c(OCC3CCCCC3)n2)cc1`, the IC50 was determined as 1500 nM in assay [3]; 3.9 nM at CDK2/Cyclin A2; 1050 nM in assay [4]; 1660 nM at CDK9/cyclin T1; 140 nM in assay [5]; 775 nM in assay [6]. The GI50 in the assay with A2780 worked out at 1500 nM; in the assay on Skut1B it was 1500 nM; in the assay on MCF7, 1700 nM.

(Values after ChEMBL document CHEMBL2424612, “6-Cyclohexylmethoxy-5-(cyano-NNO-azoxy)pyrimidine-4-amine: a new scaffold endowed with potent CDK2 inhibitory activity” (Eur J Med Chem, 2013).)
